# Compound activity from PubChem BioAssay.
# A1 apoptosis 2: A1 inhibitors via caspase activation, primary screen, cell-based, luminescence, HTS, two replicates; MEF A1-2A-BIM cells, caspase-Glo luminescence, 3 h; percent of clofoctol response, DMSO zero; caspase activation, % (concentration not given with the values); 24,000 tested, under 10 active; AID 2465, 2010; in the data active means caspase activation above about 5.9%
#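 Test system – A1-2A-BIM-expressing MEF cells · Input – 2500 cells/well · Medium – RPMI-1640 growth medium with 10% FBS · Compound dosing – 50 nL pinned compound · Timing – 3 h compound exposure at 37 °C · Technique – Caspase-Glo luminescence (DEVD substrate) · Evaluation – Caspase-3/7 activity from luminescence increase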
# T cruzi intra: inhibitors of intracellular Trypanosoma cruzi, primary screen, cell-based, plate reader, single point, set 2; intracellular Trypanosoma cruzi in host cells; activity score (inhibition), % at 5.01 µM; 22,000 compounds, 4.9% hits; in the data active means activity score above about 55%;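 further: parasites and compound incubated about four days before reading; 0% = median of neutral control wells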
# INS-1E rescue: protection of INS-1E cells from cytokine death, primary screen, ATP luminescence, single point | INS-1E cytokine-induced death, 48 h; normalised: neutral wells 0, positive control 100 | protection from cytokine-induced ATP loss, % at 10 µM | 20,000 compounds, 0.1% hits;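 active means mean replicate protection from cytokine-induced ATP loss at least 50% and at least 75% of replicates each reaching 50%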
#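 Assay system: INS-1E rat insulinoma cells. Amount: 8000 cells per well. Medium: phenol-red-free RPMI with 5% fetal bovine serum. Reagent: IL-1β, TNF-α and IFN-γ cytokine mix. Doses: one compound concentration, pin transfer. Schedule: 48 h co-treatment, 10 min post-lysis read. Detection: CellTiter-Glo luminescence measuring cellular ATP.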
# Active calls of the source: *; · = no result given. This is one part of a sample in which hits are shown more often than they occur.
SMILES,A1 apoptosis 2,T cruzi intra,INS-1E rescue
C[C@@H]1CN([C@@H](C)CO)C(=O)c2cc(NC(=O)Nc3ccccc3)ccc2O[C@@H](C)CCCCO[C@@H]1CN(C)Cc1ccc(C(F)(F)F)cc1,-1,·,·
C[C@@H]1CN([C@H](C)CO)C(=O)c2cc(NS(=O)(=O)c3ccc(Cl)cc3)ccc2O[C@@H](C)CCCCO[C@H]1CN(C)C(=O)Nc1ccc(C(F)(F)F)cc1,0,·,·
C[C@@H]1CN([C@@H](C)CO)C(=O)c2cc(NC(=O)Nc3ccc(C(F)(F)F)cc3)ccc2O[C@H]1CN(C)Cc1ccc(C(=O)Nc2ccccc2N)cc1,·,39,2
Cc1cc(C(=O)Nc2cccc3c2O[C@H](CN(C)C(=O)Nc2ccccc2)[C@@H](C)CN([C@@H](C)CO)C3=O)n(C)n1,0,-41,4
O=C(N/N=C/C(Br)=C/c1ccccc1)c1ccccn1,·,-67,17
Cc1ccc(S(=O)(=O)Nc2ccc3c(c2)C(=O)N([C@@H](C)CO)C[C@H](C)[C@@H](CN(C)S(=O)(=O)c2ccc(Cl)cc2)OCCCC[C@@H](C)O3)cc1,-2,·,·
O=C(N/N=C/c1cc(I)cc(I)c1O)c1ccccc1O,-3,82*,-105
C[C@H](CO)N1C[C@H](C)[C@@H](CN(C)S(=O)(=O)c2ccc(-c3ccccc3)cc2)OCc2cnnn2CCCC1=O,1,80*,·
O=C(NO)c1cccc(C(=O)N/N=C/c2ccc(O)c(F)c2)c1,·,-14,0
COC(=O)CCCCCCC(=O)N/N=C/c1nc[nH]c1C,1,-9,11
Cc1noc(C)c1S(=O)(=O)Nc1ccc2c(c1)C(=O)N([C@@H](C)CO)C[C@H](C)[C@@H](CN(C)Cc1ccc(-c3ccccc3)cc1)O2,·,41,-19
C[C@H]1CN([C@@H](C)CO)C(=O)c2cccc(NC(=O)c3ccc(-c4nccs4)cc3)c2O[C@H]1CN(C)Cc1ccc(Cl)c(Cl)c1,0,62*,-47
C[C@@H]1CN([C@H](C)CO)C(=O)Cc2cc(NC(=O)Nc3ccc(F)cc3)ccc2O[C@@H]1CN(C)CC1CCCCC1,2,67*,2
O=C(CCCCCCC(=O)Nc1ccccc1O)N/N=C/c1ccccc1[N+](=O)[O-],·,-1,2
C[C@H]1CN([C@@H](C)CO)C(=O)c2cccc(NC(=O)c3nc4ccccc4s3)c2O[C@H]1CN(C)S(=O)(=O)c1ccc(Cl)cc1,0,36,2
Cc1ccc(S(=O)(=O)Nc2ccc3c(c2)CC(=O)N([C@H](C)CO)C[C@@H](C)[C@@H](CN(C)S(=O)(=O)c2ccc(Cl)cc2)O3)cc1,0,66*,-10
Cc1noc(C)c1S(=O)(=O)N(C)C[C@H]1Oc2ccc(NC(=O)Nc3ccc(C(F)(F)F)cc3)cc2CC(=O)N([C@@H](C)CO)C[C@H]1C,-1,66*,1
C[C@@H]1CCCCO[C@@H](CN(C)Cc2ccc(C(F)(F)F)cc2)[C@@H](C)CN([C@H](C)CO)C(=O)c2cc(NC(=O)Cc3ccccc3)ccc2O1,·,63*,-15
C[C@@H]1CCCCO[C@@H](CN(C)S(=O)(=O)c2ccc(Cl)cc2)[C@@H](C)CN([C@H](C)CO)C(=O)c2cc(NS(=O)(=O)c3ccc(Cl)cc3)ccc2O1,-1,59*,-15
COC(=O)CCCCCCC(=O)N/N=C/c1ccc(O)c(F)c1,·,-10,-1
C[C@H](CO)N1C[C@H](C)[C@H](CN(C)Cc2ccc(Cl)c(Cl)c2)Oc2ccc(NS(=O)(=O)c3ccc(Cl)cc3)cc2C1=O,·,20,-11
C[C@@H]1CN([C@@H](C)CO)C(=O)c2cccc(NC(=O)Nc3ccccc3)c2O[C@H]1CN(C)Cc1ccc(C(=O)Nc2ccccc2N)cc1,0,49,8
O=C1O[C@H](c2ccccc2)[C@H](c2ccccc2)N2[C@H]1[C@@H](C(=O)O)[C@]1(C(=O)Nc3ccc(C#CC4(O)CCCCCC4)cc31)[C@H]2c1ccc(O)cc1,0,·,·
C[C@@H]1CN([C@H](C)CO)C(=O)Cc2cc(N(C)C)ccc2O[C@@H]1CN(C)Cc1ccc2c(c1)OCO2,·,-23,-7
C[C@@H]1CN([C@H](C)CO)C(=O)c2cccc(NC(=O)Nc3ccc(F)cc3)c2O[C@H]1CN(C)Cc1ccc(C(F)(F)F)cc1,1,31,-31
SMILES,A1 apoptosis 2,T cruzi intra,INS-1E rescue
C[C@H]1CN([C@@H](C)CO)C(=O)Cc2cc(NC(=O)Nc3cccc4ccccc34)ccc2O[C@H]1CN(C)Cc1ccc(-c2ccccc2)cc1,·,4,-45
O=C(N/N=C/c1ccc(OCCO)cc1)c1ccccn1,-10,-5,-12
COC(=O)c1c2oc(c1C(=O)OC)C(=O)N[C@@H](Cc1ccccc1)Cn1cc(nn1)[C@H](Cc1ccccc1)NC(=O)N[C@@H](CO)CC2,0,·,·
C[C@@H]1CN([C@@H](C)CO)C(=O)Cc2cc(NC(=O)Cc3ccccc3)ccc2O[C@@H]1CN(C)Cc1ccc(C(=O)Nc2ccccc2N)cc1,0,77*,-14
C[C@@H]1CCCCO[C@@H](CN(C)Cc2ccccc2)[C@H](C)CN([C@@H](C)CO)C(=O)c2cc(NC(=O)Nc3cccc4ccccc34)ccc2O1,-1,·,·
C[C@H](CO)N1C[C@H](C)[C@H](CN(C)CC2CCCCC2)Oc2ccc(NC(=O)Nc3ccc(C(F)(F)F)cc3)cc2CC1=O,0,60*,-79
C[C@H]1CN([C@@H](C)CO)C(=O)c2cccc(NC(=O)c3ccncc3)c2O[C@H]1CN(C)C(=O)Nc1ccc(C(F)(F)F)cc1,1,86*,8
O=C(c1ccccc1)c1ccc(N2CCOCC2)cc1O,-7,·,·
COC(=O)c1ccc(/C=N/NC(=O)c2cccc(C(=O)NO)c2)cc1,-5,-12,-12
[O-]/[N+](=N\OCCBr)N1CCCC1,-1,·,·
C[C@H](CO)N1C[C@H](C)[C@H](CN(C)C(=O)Nc2ccc(C(F)(F)F)cc2)Oc2c(NC(=O)c3nc4ccccc4s3)cccc2C1=O,·,63*,-41
C=C(C)[C@@H]1CC=C(/C=N/NC(=O)c2ccccc2O)CC1,-7,-22,-22
C[C@@H]1CN([C@@H](C)CO)C(=O)CCCn2cc(nn2)CO[C@H]1CN(C)Cc1ccc(Oc2ccccc2)cc1,0,68*,-2
C[C@H]1CN([C@@H](C)CO)C(=O)c2cccc(NC(=O)Nc3ccccc3)c2O[C@@H]1CN(C)Cc1ccc(Oc2ccccc2)cc1,0,34,-27
C[C@H]1CN([C@@H](C)CO)C(=O)c2cccc(NC(=O)c3nc4ccccc4s3)c2O[C@H]1CN(C)S(=O)(=O)c1ccc(F)cc1,·,74*,-31
O=C(N/N=C/c1ccccc1)c1ccccc1O,-5,-28,15
C[C@H]1CN([C@@H](C)CO)C(=O)c2cccc(NC(=O)Nc3ccc(C(F)(F)F)cc3)c2O[C@H]1CN(C)Cc1ccc(C(F)(F)F)cc1,·,63*,-55
C[C@@H]1CN([C@H](C)CO)C(=O)Cc2cc(NC(=O)Nc3ccc4c(c3)OCO4)ccc2O[C@@H]1CN(C)Cc1ccc(Oc2ccccc2)cc1,·,73*,-37
